Measurements published in ChEMBL document CHEMBL1828528, “Acyclic nucleoside thiophosphonates as potent inhibitors of HIV and HBV replication” (Eur J Med Chem, 2011).

Key:
[1] = target: Human immunodeficiency virus type 1 reverse transcriptase (Human immunodeficiency virus 1, UniProt Q72547); assay: Inhibition of wild-type HIV1 subtype B reverse transcriptase assessed as incorporation of [3H]dTTP
Outline: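 Recombinant clade B HIV-1 WT RT p66/p51, co-expressed with protease in E. coli, affinity-purified and active-site titrated. Diphosphate forms assayed on activated calf thymus DNA with [3H]dTTP. Aliquots spotted in duplicate on DE81 discs, washed with ammonium formate pH 8.0 and ethanol, then scintillation counted. IC50 averaged over ≥3 independent experiments.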

[2] = test system: Human immunodeficiency virus 1; assay: Antiviral activity against HIV1 clade B isolate 2101 infected in human H9 cells assessed as inhibition of viral replication; assay type: functional, organism-based; settings: Human immunodeficiency virus 1, clade B isolate 2101, H9
Outline: (§1)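 H9 cells infected with HIV-1 clinical isolates of clades A, B, C, D, A/E, F and G, in the presence of graded compound concentrations. EC50 is the concentration reducing viral replication by 50%.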

[3] = test system: Human alphaherpesvirus 2; assay: Antiviral activity against Herpes simplex virus type 2 G infected in HEL cells assessed as inhibition of virus-induced cytopathic effect; assay type: functional, organism-based; settings: Human alphaherpesvirus 2, strain G
Outline: (§2)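 Confluent HEL cell monolayers inoculated with 100 CCID50 of virus. Compounds added after a 1–2 h adsorption period. Virus-induced cytopathic effect scored microscopically at 3 days post infection as % of untreated controls. EC50 derived from graphical plots.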

[4] = (§3) Cytotoxicity against human CEM cells; assay type: cell-based, CCRF-CEM; settings: CCRF-CEM (CEM) cells
Outline: (§4)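 Mock-infected CEM cells cultured alongside the anti-HIV assay with compound dilutions for 4 days at 37 °C. CC50 is the concentration inhibiting CEM cell proliferation by 50%.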

[5] = test system: Human immunodeficiency virus 1; assay: Antiviral activity against HIV1 clade G isolate 3187 infected in human H9 cells assessed as inhibition of viral replication; assay type: functional, organism-based; settings: Human immunodeficiency virus 1, clade G isolate 3187, H9; outline: as §1
[6] = test system: Vaccinia virus; assay: Antiviral activity against Vaccinia virus infected in HEL cells assessed as inhibition of virus-induced cytopathic effect; assay type: functional, organism-based; settings: Orthopoxvirus vaccinia; outline: as §2
[7] = test system: Human immunodeficiency virus 1; assay: Antiviral activity against HIV1 clade F isolate 2338 infected in human H9 cells assessed as inhibition of viral replication; assay type: functional, organism-based; settings: Human immunodeficiency virus 1, clade F isolate 2338, H9; outline: as §1
[8] = test system: Human immunodeficiency virus 1; assay: Antiviral activity against 100 TCID50 wild type HIV1 LAI infected in human PBMC assessed as reduction in viral replication measured on day 7 post infection by reverse transcriptase activity; assay type: functional, organism-based; settings: Human immunodeficiency virus 1, LAI, 168 h
Outline: (§5)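 PHA-P-activated PBMC (1.5 × 10^5; donor cells stimulated 3 days with 1 μg/mL PHA-P plus 5 IU/mL IL-2) or H9 cells (5 × 10^5) in RPMI-1640/10% FCS. Cells pre-treated 30 min with graded compound concentrations, then infected with HIV-1 LAI (100 or 125 TCID50). Supernatant RT activity read on day 7. EC50 from quadratic fit of % inhibition; triplicates, PBMC repeated with a second donor.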

[9] = test system: Human immunodeficiency virus 1; assay: Antiviral activity against HIV1 clade A/E isolate 2165 infected in human H9 cells assessed as inhibition of viral replication; assay type: functional, organism-based; settings: Human immunodeficiency virus 1, clade A/E isolate 2165, H9; outline: as §1
[10] = test system: Human immunodeficiency virus 1; assay: Antiviral activity against 100 TCID50 wild-type Human immunodeficiency virus 1 3B infected in CEM cells assessed as inhibition of syncytia formation after 4 days by microscopic analysis; assay type: functional, organism-based; settings: CCRF-CEM, 96 h
Outline: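 Human CEM cells (~3 × 10^5 cells/cm3) infected with 100 CCID50/mL HIV-1 IIIB and seeded into wells holding compound dilutions. After 4 days at 37 °C, giant-cell (syncytium) formation was scored microscopically. EC50 is the concentration inhibiting syncytia formation by 50%.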

[11] = test system: Human immunodeficiency virus 1; assay: Antiviral activity against HIV1 clade D isolate 1649 infected in human H9 cells assessed as inhibition of viral replication; assay type: functional, organism-based; settings: Human immunodeficiency virus 1, clade D isolate 1649, H9; outline: as §1
[12] = test system: Human alphaherpesvirus 1; assay: Antiviral activity against TK-deficient and ACR-resistant Herpes simplex virus type 1 KOS infected in HEL cells assessed as inhibition of virus-induced cytopathic effect; assay type: functional, organism-based; settings: Human alphaherpesvirus 1, KOS; outline: as §2
[13] = Cytotoxicity against human HEL cells assessed as alteration in cellular morphology by microscopic analysis; assay type: cell-based
Outline: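 Uninfected confluent Vero, CrFK, HEL or HeLa cultures incubated with serial compound dilutions (up to 200 μM) for the same period as the antiviral assays. Minimal toxic concentration is the lowest giving microscopically detectable alteration of cell morphology.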

[14] = Cytotoxicity against human HepAD38 cells; assay type: cell-based
[15] = test system: Human immunodeficiency virus 1; assay: Antiviral activity against HIV1 clade B isolate 1722 infected in human H9 cells assessed as inhibition of viral replication; assay type: functional, organism-based; settings: Human immunodeficiency virus 1, clade B isolate 1722, H9; outline: as §1
[16] = Cytotoxicity against human HuH7 cells; assay type: cell-based; settings: Huh-7 cells
[17] = test system: Human immunodeficiency virus 2; assay: Antiviral activity against 100 TCID50 wild-type Human immunodeficiency virus type 2 ROD infected in C8166 cells assessed as inhibition of syncytia formation after 4 days by microscopic analysis; assay type: functional, organism-based; settings: Human immunodeficiency virus 2, ISOLATE ROD, C8166, 96 h
[18] = test system: Human immunodeficiency virus 1; assay: Antiviral activity against 6250 TCID50 wild type HIV1 LAI infected in human H9 cells assessed as reduction in viral replication measured on day 7 post infection by reverse transcriptase activity; assay type: functional, organism-based; settings: Human immunodeficiency virus 1, LAI, H9, 168 h
Outline: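 H9 cells in RPMI-1640/10% FCS given graded compound concentrations, then infected with a high inoculum of 6250 TCID50 HIV-1 LAI. Supernatant reverse transcriptase activity measured on day 7 post infection. EC50 taken as the concentration giving 50% reduction of viral replication.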

[19] = test system: Human immunodeficiency virus 1; assay: Antiviral activity against 125 TCID50 wild type HIV1 LAI infected in human H9 cells assessed as reduction in viral replication measured on day 7 post infection by reverse transcriptase activity; assay type: functional, organism-based; settings: Human immunodeficiency virus 1, LAI, H9, 168 h; outline: as §5
[20] = Cytotoxicity against […]-activated human H9 cells on day 7 by MTT assay; assay type: cell-based
Outline: (§6)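 Uninfected PHA-P-activated PBMC and H9 cells exposed to graded compound concentrations. Viability by MTT on day 7. CC50 from quadratic fit of % viability against concentration; triplicates.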

[21] = test system: Human immunodeficiency virus 1; assay: Antiviral activity against HIV1 clade B isolate 2056 infected in human H9 cells assessed as inhibition of viral replication; assay type: functional, organism-based; settings: Human immunodeficiency virus 1, clade B isolate 2056, H9; outline: as §1
[22] = test system: Human immunodeficiency virus 1; assay: Antiviral activity against HIV1 clade C isolate 2914 infected in human H9 cells assessed as inhibition of viral replication; assay type: functional, organism-based; settings: Human immunodeficiency virus 1, clade C isolate 2914, H9; outline: as §1
[23] = Cytotoxicity against […]-activated human PBMC on day 7 by MTT assay; assay type: cell-based; outline: as §6
[24] = test system: Human alphaherpesvirus 1; assay: Antiviral activity against Herpes simplex virus type 1 KOS infected in HEL cells assessed as inhibition of virus-induced cytopathic effect; assay type: functional, organism-based; settings: Human alphaherpesvirus 1, KOS; outline: as §2
[25] = test system: Hepatitis B virus; assay: Antiviral activity against Hepatitis B virus infected in human HepAD38 cells assessed as reduction in viral DNA level after 6 days by real time quantitative PCR analysis; assay type: functional, organism-based; settings: HePAD38, 144 h
Outline: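 Tetracycline-regulated HepAD38 cells (5 × 10^5) induced after 2–3 days by PBS wash and feeding with medium lacking tetracycline and G418, with or without compound. Medium changed at day 3. Intracellular HBV DNA quantified by TaqMan Q-PCR at day 6 post induction against a full-genome plasmid standard curve, expressed as % of untreated. Actives retested.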

[26] = test system: Human immunodeficiency virus 1; assay: Antiviral activity against HIV1 clade A isolate 4113 infected in human H9 cells assessed as inhibition of viral replication; assay type: functional, organism-based; settings: Human immunodeficiency virus 1, clade A isolate 4113, H9; outline: as §1
[27] = test system: Human immunodeficiency virus 1; assay: Antiviral activity against HIV1 clade C isolate 4110 infected in human H9 cells assessed as inhibition of viral replication; assay type: functional, organism-based; settings: Human immunodeficiency virus 1, clade C isolate 4110, H9; outline: as §1
[28] = test system: CCRF-CEM; assay: as §3; assay type: cell-based; settings: ccrf-cem; outline: as §4
[29] = test system: Hepatitis B virus; assay: Antiviral activity against Hepatitis B virus infected in human HuH7 cells assessed as reduction in viral DNA level treated day 3 to day 8 post transfection by real time quantitative PCR analysis; assay type: functional, organism-based; settings: Huh-7

| SMILES | IC50 [1] [µM] | EC50 [2] [µM] | EC50 [3] [µM] | EC50 [5] [µM] | EC50 [6] [µM] | EC50 [7] [µM] | EC50 [8] [µM] | EC50 [9] [µM] | EC50 [10] [µM] | EC50 [11] [µM] | EC50 [12] [µM] | MCC [13] [µM] | CC50 [14] [µM] | EC50 [15] [µM] | CC50 [16] [µM] | EC50 [17] [µM] | EC50 [18] [µM] | EC50 [19] [µM] | EC50 [21] [µM] | EC50 [22] [µM] | other results |
| --- | --- | --- | --- | --- | --- | --- | --- | --- | --- | --- | --- | --- | --- | --- | --- | --- | --- | --- | --- | --- | --- |
| C[C@H](Cn1cnc2c(N)ncnc21)OCP(=O)(O)OP(=O)(O)OP(=O)(O)O | 11.3 | – | – | – | – | – | – | – | – | – | – | – | – | – | – | – | – | – | – | – | – |
| C[C@H](Cn1cnc2c(N)ncnc21)OCP(=O)(S)OP(=O)(O)OP(=O)(O)O (stereo not given in full) | 13.9 | – | – | – | – | – | – | – | – | – | – | – | – | – | – | – | – | – | – | – | – |
| Nc1ncnc2c1ncn2CCOCP(=O)(S)OP(=O)(O)OP(=O)(O)O (stereo not given) | 6.8 | – | – | – | – | – | – | – | – | – | – | – | – | – | – | – | – | – | – | – | – |
| Nc1ncnc2c1ncn2CCOCP(=O)(O)OP(=O)(O)OP(=O)(O)O | 7 | – | – | – | – | – | – | – | – | – | – | – | – | – | – | – | – | – | – | – | – |
| C[C@H](Cn1cnc2c(N)ncnc21)OCP(=O)(O)O [TENOFOVIR ANHYDROUS] | – | 0.24 | > 200 | 0.15 | > 200 | 0.04 | 3.4 | 0.51 | 4.1 | 0.1 | > 200 | > 200 | > 150 | 0.69 | > 150 | 7.1 | 8.3 | 0.23 | 1.25 | 0.34 | CC50 [4]: > 250 µM; CC50 at 7 day [20]: > 100 µM; CC50 at 7 day [23]: > 100 µM; EC50 [24]: > 200 µM; EC50 [25]: 2.3 µM; EC50 [26]: 5.61 µM; EC50 [27]: 0.83 µM |
| Nc1ncnc2c1ncn2CCOCP(=O)(O)O [ADEFOVIR] | – | 3.51 | 20 | 0.22 | > 200 | 0.19 | 3.2 | 0.32 | 5.5 | 0.32 | 20 | > 200 | > 150 | 1.85 | > 150 | 7 | 7.9 | 1.1 | 1.02 | 1.45 | CC50 [28]: 85 µM; EC50 [29]: 6 µM; CC50 at 7 day [23]: > 30 µM; EC50 [24]: 89 µM; EC50 [26]: 17.8 µM; EC50 [27]: 2.74 µM |
